Assays:
Plasmodium falciparum [1] = test: (§1) In vitro inhibitory concentration against chloroquine-resistant Plasmodium falciparum K1; format: functional, organism-based
Outline: (§2)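 48 h growth assay in human erythrocytes (2% parasitemia, 0.5% haematocrit) in RPMI 1640 with 25 mM HEPES, 32 mM NaHCO3 and 10% human serum, under 3% O2/4% CO2/93% N2 at 37 °C. DMSO stocks diluted in medium; triplicates. 0.5 μCi [3H]-hypoxanthine added at 24 h, uptake counted 24 h later. IC50 by probit interpolation of log dose–response versus drug-free controls.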

Plasmodium falciparum [2] = test: In vitro inhibitory concentration against chloroquine-sensitive Plasmodium falciparum HB3; format: functional, organism-based; outline: as §2
Plasmodium falciparum [3] = test: as §1; format: functional, organism-based; outline: as §2; remark: listed apart in the source
Mus musculus [4] = organism: Mus musculus; test: 50% effective dose against Plasmodium yoelii in mice (Mus musculus); format: functional
Mus musculus [5] = organism: Mus musculus; test: 90% effective dose against Plasmodium yoelii in mice (Mus musculus); format: functional
Mus musculus [6] = test: 50% effective dose for antimalarial activity (in vivo) against Plasmodium berghei; format: functional
Outline: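 Male Swiss albino mice, 18-22 g, infected ip with 10^7 P. berghei NS parasitized erythrocytes. Dosed ip or orally once daily for 4 days from the day of infection, in methanol/PBS/DMSO (2:5:3 v/v). Parasitemia read the day after the last dose. ED50 (50% suppression versus vehicle controls) taken from a plot of log dose against parasitemia.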

Compound | IC50 (Plasmodium falciparum [2]) [nM] | IC50 (Plasmodium falciparum [3]) [nM] | other results
CO[C@H]1O[C@@H]2O[C@@]3(C)CC[C@H]4[C@H](C)CC[C@@H]([C@H]1C)[C@@]24OO3 [ARTEMETHER] | 9.2 | 6.5 | IC50 (Plasmodium falciparum [1]): 7.94 nM
C[C@H]1[C@@H](CCN2CCN(c3ccc(Cl)cc3)CC2)O[C@@H]2O[C@]3(C)CC[C@H]4[C@H](C)CC[C@@H]1[C@@]24OO3 | – | 8.16 | –
C[C@H]1[C@@H](OCc2cccc(CN3CCN(c4ccc(Cl)cc4)CC3)c2)O[C@@H]2OC3(C)CCC4[C@H](C)CC[C@@H]1[C@]42OO3 (single isomer, unassigned) | – | 13.3 | –
C[C@H]1[C@@H](OCc2cccc(CN3CCN(c4ccc(F)cc4)CC3)c2)O[C@@H]2OC3(C)CCC4[C@H](C)CC[C@@H]1[C@]42OO3 (single isomer, unassigned) | 12.6 | 12.6 | –
C[C@H]1[C@@H](OCc2ccc(CN3CCN(c4ccc([N+](=O)[O-])cc4)CC3)cc2)O[C@@H]2OC3(C)CCC4[C@H](C)CC[C@@H]1[C@]42OO3 (single isomer, unassigned) | – | 138 | –
C[C@H]1[C@@H](CCN2CCCCC2)O[C@@H]2OC3(C)CCC4[C@H](C)CC[C@@H]1[C@]42OO3 (single isomer, unassigned) | – | 4.83 | –
C[C@H]1[C@@H](OCc2cccc(CN3CCN(c4ccc([N+](=O)[O-])cc4)CC3)c2)O[C@@H]2OC3(C)CCC4[C@H](C)CC[C@@H]1[C@]42OO3 (single isomer, unassigned) | 4.3 | 4.3 | –
C[C@H]1[C@@H](OCc2ccc(CN3CCN(Cc4ccccc4)CC3)cc2)O[C@@H]2O[C@]3(C)CC[C@H]4[C@H](C)CC[C@@H]1[C@@]24OO3 | 1.8 | 3.8 | –
C[C@H]1[C@@H](OCc2cccc(CN3CCN(c4cccc(C(F)(F)F)c4)CC3)c2)O[C@@H]2OC3(C)CCC4[C@H](C)CC[C@@H]1[C@]42OO3 (single isomer, unassigned) | – | 22.5 | –
C[C@H]1[C@@H](CCN2CCN(c3cccc(C(F)(F)F)c3)CC2)O[C@@H]2OC3(C)CCC4[C@H](C)CC[C@@H]1[C@]42OO3 (single isomer, unassigned) | – | 6.19 | ED50 (Mus musculus [4]): < 10 mg/kg; ED90 (Mus musculus [5]): < 10 mg/kg; ED50 (Mus musculus [6]): 3.12 mg/kg
C[C@H]1[C@H](OC(=O)CCC(=O)[O-])O[C@@H]2O[C@@]3(C)CC[C@H]4[C@H](C)CC[C@@H]1[C@@]24OO3.[Na+] [SODIUM ARESUNATE] | – | – | ED50 (Mus musculus [4]): 1.6 mg/kg; ED90 (Mus musculus [5]): 100 mg/kg
C[C@H]1[C@@H](OCc2ccc(CN3CCN(c4ccc(C(F)(F)F)cc4)CC3)cc2)O[C@@H]2OC3(C)CCC4[C@H](C)CC[C@@H]1[C@]42OO3 (single isomer, unassigned) | 8.1 | 12.5 | –
C[C@H]1[C@@H](OCc2cccc(CN3CCN(c4ccccc4)CC3)c2)O[C@@H]2OC3(C)CCC4[C@H](C)CC[C@@H]1[C@]42OO3 (single isomer, unassigned) | 3.4 | 6.6 | –
C[C@H]1[C@@H](CCN2CCN(Cc3ccccc3)CC2)O[C@@H]2OC3(C)CCC4[C@H](C)CC[C@@H]1[C@]42OO3 (single isomer, unassigned) | – | 4.22 | ED50 (Mus musculus [4]): < 10 mg/kg; ED90 (Mus musculus [5]): > 10 mg/kg
C[C@H]1[C@@H](CCN2CCN(c3ccc(F)cc3)CC2)O[C@@H]2OC3(C)CCC4[C@H](C)CC[C@@H]1[C@]42OO3 (single isomer, unassigned) | – | 5.96 | ED50 (Mus musculus [4]): < 10 mg/kg; ED90 (Mus musculus [5]): 10 mg/kg
C[C@H]1[C@@H](OCc2ccc(CN3CCN(c4ccccc4)CC3)cc2)O[C@@H]2OC3(C)CCC4[C@H](C)CC[C@@H]1[C@]42OO3 (single isomer, unassigned) | – | 8.2 | –
C[C@H]1[C@@H](OCc2ccc(CN3CCN(c4ccc(F)cc4)CC3)cc2)O[C@@H]2OC3(C)CCC4[C@H](C)CC[C@@H]1[C@]42OO3 (single isomer, unassigned) | 2.3 | 6.3 | –
C[C@H]1[C@@H](CCN2CCN(c3ccc([N+](=O)[O-])cc3)CC2)O[C@@H]2OC3(C)CCC4[C@H](C)CC[C@@H]1[C@]42OO3 (single isomer, unassigned) | – | 4.29 | ED50 (Mus musculus [4]): < 10 mg/kg; ED90 (Mus musculus [5]): > 10 mg/kg
C[C@H]1[C@@H](CCN2CCN(c3ccccc3)CC2)O[C@@H]2OC3(C)CCC4[C@H](C)CC[C@@H]1[C@]42OO3 (single isomer, unassigned) | – | 3.15 | ED50 (Mus musculus [4]): < 10 mg/kg; ED90 (Mus musculus [5]): > 10 mg/kg
C[C@H]1[C@@H](CCN2CCOCC2)O[C@@H]2OC3(C)CCC4[C@H](C)CC[C@@H]1[C@]42OO3 (single isomer, unassigned) | – | 4.22 | –
CCCN(CCC)CC[C@H]1O[C@@H]2O[C@]3(C)CC[C@H]4[C@H](C)CC[C@@H]([C@H]1C)[C@@]24OO3 | – | 7.51 | –
C[C@@H]1CC[C@H]2[C@@H](C)C(=O)O[C@@H]3O[C@@]4(C)CC[C@@H]1[C@]32OO4 [ARTEMISININ] | – | 12.5 | –
